# Assay outcomes deposited in PubChem BioAssay by Broad Institute.
# SIRT5 block: sirtuin-5 (human) deacylase inhibition; Q9NXA8; 330,000 compounds, 1.1% hits; Purified SirT5, succinyl-peptide AMC, trypsin-coupled fluorescence; AID 652115; inhibition, % at 15 µM; in the data active = inhibition above about 15%
# MLL AF4-AF9 inh: MLL-AF4/AF9 protein interaction inhibition; P42568; AlphaScreen, biotin-AF4 peptide binding to FLAG-AF9; inhibition, % at 10 µM; 350,000 compounds, 0.47% hits; AID 651704;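 active = every replicate reaching a set inhibition limit, whatever the replicate mean, cut at about 25% in these data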;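 also: 0% = plate neutral control median and 100% = total signal loss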
# E-selectin induc: E-selectin induction on HUVECs | AID 686992 | HUVEC E-selectin immunofluorescence imaging; normalized: neutral wells 0, TNF-alpha wells 100 | 260,000 compounds, 0.37% hits | activation, % at 7.58 µM;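 active = mean E-selectin-positive cell signal at least 10% of the positive control, reached in at least 60% of replicates, without over 20% cell loss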
# Target sequence (P16581 whole entry, looked up): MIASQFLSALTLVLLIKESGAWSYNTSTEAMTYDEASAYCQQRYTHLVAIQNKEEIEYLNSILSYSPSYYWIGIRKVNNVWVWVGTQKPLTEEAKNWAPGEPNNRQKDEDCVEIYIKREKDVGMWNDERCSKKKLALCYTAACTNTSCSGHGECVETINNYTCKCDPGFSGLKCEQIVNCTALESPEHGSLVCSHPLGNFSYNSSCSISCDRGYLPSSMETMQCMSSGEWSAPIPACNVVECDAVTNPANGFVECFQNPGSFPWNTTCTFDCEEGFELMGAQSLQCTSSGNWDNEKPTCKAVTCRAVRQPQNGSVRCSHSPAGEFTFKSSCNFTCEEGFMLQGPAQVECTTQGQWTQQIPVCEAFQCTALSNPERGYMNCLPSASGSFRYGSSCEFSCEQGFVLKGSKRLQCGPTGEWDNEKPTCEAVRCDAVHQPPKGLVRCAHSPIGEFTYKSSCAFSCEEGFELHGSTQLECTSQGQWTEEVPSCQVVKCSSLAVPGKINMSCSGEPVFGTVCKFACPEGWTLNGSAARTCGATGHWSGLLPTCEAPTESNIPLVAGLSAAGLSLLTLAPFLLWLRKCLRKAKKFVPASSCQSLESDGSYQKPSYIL
#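 Material: HUVEC primary endothelial cells; Amount: 3,000 cells per well; Dosing: single concentration; Medium: EGM-2 growth medium on 0.1% gelatin-coated wells; Read-out basis: percent E-selectin-positive cells; Signal: immunofluorescence imaging; Control set: TNF-alpha, DMSO.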
# S100A4 MyoIIA: inhibitors of human S100A4 binding to myosin IIA peptide | P26447 | S100A4/TAMRA-MyoIIA peptide fluorescence polarization | inhibition, % at 10.7 µM | 360,000 compounds, 0.14% hits | AID 652163;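 active = mean inhibition of at least 70% across replicates, with every replicate also reaching that level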
#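 Material: S100A4 monomer (human). Medium: Calcium-containing HEPES buffer, pH 7.2. Probe or stimulus: labelled myosin peptide probe, 5 nM. Compound dosing: one concentration per compound. Timing: polarization read 5 min after assay mix addition, stable 5–60 min. Benchmarks: DMSO as neutral control, TFP as positive control.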
# ERAP1 inh: blocks human ERAP1 aminopeptidase activity. Q9NZ08. inhibition, % at 10.7 µM. 340,000 compounds, 0.15% hits. recombinant ERAP1, Leu-AMC fluorescence, 60 min;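 active = mean replicate inhibition of at least 30%, or all replicates individually reaching that 30% level; inactive = mean below 30% and not every replicate reaching it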;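 also: 0% = neutral control wells and 100% = L-leucinethiol positive control wells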
# rRNA inh HTS: inhibitors of bacterial rRNA selective over humanized ribosomes; E. coli WT GFP vs humanized-ribosome RFP mutants, fluorescence, 24 h; active compounds read low; DMSO median 0, no signal -100; 350,000 compounds, 1.6% hits; GFP signal change (wild-type ribosome), % (concentration not given with the values); AID 720706;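 active = significant combined selectivity score with lowered wild-type GFP, culture density cut under 30%, mutant RFP and density less affected; inactive = any of these conditions unmet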
# * = called active by the depositor; . = not tested or not shown; ! = not active in a repeat. Compounds with a hit are over-represented: about 3.4% of the library has one in this group of screens.
SMILES,SIRT5 block,MLL AF4-AF9 inh,E-selectin induc,S100A4 MyoIIA,ERAP1 inh,rRNA inh HTS
CC(C)C[C@H]1COc2cc(NCc3ccc(Cl)c(Cl)c3)ccc2S(=O)(=O)N1,-3.4,0.0,0.0,-10.8,-6.6,-25.6*
C[C@@H]1CN([C@@H](C)CO)S(=O)(=O)c2ccc(/C=C/c3ccccc3)cc2O[C@H]1CN(C)C(=O)c1ccc2c(c1)OCO2,26.6*,2.8,.,3.4,3.9,.
C[C@H]1CN([C@@H](C)CO)C(=O)c2cccc(NS(=O)(=O)c3ccc(F)cc3)c2O[C@@H]1CN(C)C(=O)Nc1cccc2ccccc12,1.6,0.5,0.0,-5.2,1.8,-6.9
C[C@@H]1CCCCO[C@H](CN(C)CC2CC2)[C@@H](C)CN([C@H](C)CO)C(=O)c2cc(NC(=O)Nc3ccc4c(c3)OCO4)ccc2O1,-0.8,25.5*,1.8,-20.6,0.1,4.6
Cc1ccc(Cn2cc(CN3CC(N4CCN(Cc5cccc(C)c5)CC4)CS3(=O)=O)nn2)cc1 (centres undefined),0.3,0.8,-0.2,-6.2,.,-13.2
NNC(=O)c1cccc(S(=O)(=O)Nc2cc(Cl)ccc2Cl)c1,-2.7,-9.0,-1.7,5.6,.,-19.6*
C[C@@H]1CN(C)C(=O)c2cccnc2O[C@H]1CN(C)S(C)(=O)=O,.,.,.,.,.,-2.9
Cc1cccc(C)c1NC(=O)c1cccc(C(=O)Nc2c(C)cccc2C)n1,-2.7,1.2,-0.1,-6.5,3.2,-25.1*
CCOC(=O)c1c(NC(=O)COC(=O)c2nccnc2N)sc2c1CCC2,-4.0,1.0,-0.2,2.5,3.7,4.3
O=S(=O)(c1ccc(N=C2NN=C(c3cc(F)ccc3F)CS2)cc1)N1CCOCC1,27.3*,-2.4,.,-3.3,1.2,0.8
CC(=O)C1=C(O)C(=O)N(c2ccc(O)cc2)C1c1ccccc1[N+](=O)[O-] (centres undefined),5.4,-2.2,.,4.1,-0.9,-1.4
COC(=O)c1sccc1NC(=O)c1c(F)c(F)c(F)c(F)c1F,-3.7,0.5,0.4,-0.6,1.1,-11.3
Cc1sc(NC(=O)c2ccco2)c(C(=O)c2ccc(Cl)cc2)c1C,16.0*,7.6,0.3,-7.8,1.7,-6.3
COc1ccc(OC)c(CN2CCN(C(=O)c3cc(S(=O)(=O)Nc4ccccc4OC)ccc3C)CC2)c1,4.1,3.8,-0.1,-0.3,1.8,-5.3
CC(C)NC(=O)Nc1cccc2c1O[C@H](CN(C)C(=O)Nc1ccc3c(c1)OCO3)[C@H](C)CN([C@H](C)CO)C2=O,8.1,-1.0,-3.1,3.8,-2.3,3.0
COc1cc(/C=C2/C(=O)NN(c3ccc(Cl)c(Cl)c3)C2=O)cc([N+](=O)[O-])c1O,22.1*,4.1,0.2,-2.2,7.9,-15.8
O=C(NN1CCOCC1)c1ccc(Cl)cc1[N+](=O)[O-],-1.6,-0.6,45.0*,-3.6,2.2,14.1
COc1cccc2sc(N(CCCN(C)C)C(=O)c3sc4ccccc4c3Cl)nc12,.,27.9*,.,-4.6,2.6,-43.3*
O=C(O)CCCC(=O)NCc1c(Cl)cccc1Sc1ccc(Cl)cc1,3.7,-2.9,.,-4.2,.,.
C[C@H](CO)N1C[C@H](C)[C@@H](CN(C)C(=O)c2ccc3c(c2)OCO3)Oc2cc(/C=C/c3ccccc3)ccc2S1(=O)=O,16.5*,6.3,0.1,64.1,-1.5,-4.0
CCc1nc(N2[C@H](C#N)[C@@H](c3ccccc3-c3ccccc3F)[C@@H]2CO)sc1C,1.3,-0.4,0.0,-9.8,-1.7,-2.0
C[C@@H]1CCCCO[C@@H](CN(C)S(=O)(=O)c2ccc(Cl)cc2)[C@H](C)CN([C@H](C)CO)C(=O)c2cc(NS(=O)(=O)c3ccc(F)cc3)ccc2O1,-1.0,-3.2,.,3.9,2.2,-6.1
O=C(c1ccc(NC2=NC3CS(=O)(=O)CC3S2)cc1)N1CCN(c2ccc(F)cc2)CC1 (centres undefined),-1.4,0.6,.,4.8,0.5,0.3
C[C@@H]1CN([C@H](C)CO)C(=O)c2cc(NC(=O)CCCCCC(=O)Nc3ccccc3N)ccc2O[C@H]1CN(C)C(=O)Nc1ccc2c(c1)OCO2,1.7,-0.6,27.9*,8.1,2.9,2.8
C[C@@H]1CN([C@@H](C)CO)C(=O)Cc2cc(NS(=O)(=O)c3ccc(Cl)cc3)ccc2O[C@@H]1CN(C)CC1CCCCC1,20.3*,11.5,18.8,51.7,0.8,-55.5
C[C@H](CO)N1C[C@H](C)[C@H](CN(C)S(=O)(=O)c2ccc(F)cc2)OCCCC[C@H](C)Oc2ccc(NS(=O)(=O)c3ccccc3)cc2C1=O,13.4,1.3,0.1,1.6,3.1,-2.2
CC(=O)N(C)C[C@@H]1Oc2ccc(NS(C)(=O)=O)cc2CC(=O)N(C)C[C@@H]1C,.,.,.,.,.,2.1
N#Cc1c(NC(=O)/C=C/c2ccco2)sc2c1CCCC2,-2.5,-2.2,.,-1.1,2.6,-11.6
Cc1cccc(C)c1NC(=O)CN(C)C(C)C(=O)Nc1ccccc1-c1ccccc1 (centres undefined),4.0,1.0,1.6,1.6,3.1,-25.1*
